Source: ChEMBL document CHEMBL4043300, “2 H-1,2,3-Triazole-Based Dipeptidyl Nitriles: Potent, Selective, and Trypanocidal Rhodesain Inhibitors by Structure-Based Design” (J Med Chem, 2018)
≈ marks a conversion by molar mass, not a printed value.

How the values were obtained:
[1] = Solubility of the compound at pH 6.5 by LYSA; format: physicochemical; conditions: buffer
Procedure, shortened: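 Lyophilization solubility assay at pH 6.5.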

Rhodesain = Rhodesain (Trypanosoma brucei rhodesiense, UniProt Q95PM0); experiment: Inhibition of Trypanosoma brucei rhodesiense rhodesain using Cbz-Phe-Arg-AMC as substrate by fluorimetric method
Procedure, shortened: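 Fluorescence-based assay run at 25 °C in 50 mM sodium acetate pH 5.5 with 5 mM EDTA, 200 mM NaCl and 0.005% Brij35. IC50 values were converted to Ki with the Cheng-Prusoff equation. Values are the average of two measurements, each done in duplicate.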

Procathepsin L = Procathepsin L (Homo sapiens, UniProt P07711); experiment: Inhibition of human CatL using Cbz-Phe-Arg-AMC as substrate measured over 30 mins by fluorimetric method
Procedure, shortened: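 Human cathepsin L in a fluorimetric assay in 50 mM Tris pH 6.5, 5 mM EDTA, 200 mM NaCl, 0.005% Brij35 at 25 °C. Ki was calculated from IC50 by Cheng-Prusoff. Value is the average of two measurements, each in duplicate.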

[2] = Selectivity index, ratio of Ki for human CatL to Ki for Trypanosoma brucei rhodesiense rhodesain
Procedure, shortened: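 Ki(hCatL)/Ki(RD). Fluorimetric assays at 25 °C: RD in 50 mM sodium acetate pH 5.5; hCatL in 50 mM Tris pH 6.5; both buffers with 5 mM EDTA, 200 mM NaCl, 0.005% Brij35. Ki derived from IC50 by Cheng-Prusoff. Each value is the mean of two measurements, each done in duplicate.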

[3] = system: Trypanosoma brucei rhodesiense; experiment: Antitrypanosomal activity against bloodstream form of Trypanosoma brucei rhodesiense STIB 900 assessed as parasite growth inhibition after 72 hrs by Alamar blue assay; format: functional; conditions: STIB 900, 72 h
Procedure, shortened: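 Standard 72 h growth-inhibition assay with STIB 900 bloodstream trypomastigotes and Alamar Blue read-out. Value is the mean of at least 2 measurements.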

L6 = experiment: Cytotoxicity against rat L6 cells after 72 hrs by Alamar blue assay; format: cell-based; conditions: L6, 72 h
Procedure, shortened: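 Rat skeletal myoblast L6 cells in an Alamar Blue growth-inhibition assay. Value is the mean of at least 2 measurements.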

[4] = Intrinsic clearance in human liver microsomes at 2 uM after 30 mins in presence of NADPH by LC-MS/MS method; format: ADME, microsome; conditions: read-out: CLH
[5] = Intrinsic clearance in mouse liver microsomes at 2 uM after 30 mins in presence of NADPH by LC-MS/MS method; format: ADME, microsome; conditions: read-out: CLH
[6] = Permeability of the compound after 15 hrs by PAMPA; format: physicochemical; conditions: read-out: permeability
Cytochrome P450 3A4 = Cytochrome P450 3A4 (Homo sapiens, UniProt P08684); experiment: Inhibition of CYP3A4 in human liver microsomes using DBF as substrate by fluorescence assay; format: ADME
Procedure, shortened: (§1)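 Human liver microsomes with CYP-selective substrate metabolism reactions for 2C9, 2D6 and 3A4.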

Cytochrome P450 2D6 = Cytochrome P450 2D6 (Homo sapiens, UniProt P10635); experiment: Inhibition of CYP2D6 in human liver microsomes using AMMC as substrate by fluorescence assay; format: ADME; procedure, shortened: as §1
Cytochrome P450 2C9 = Cytochrome P450 2C9 (Homo sapiens, UniProt P11712); experiment: Inhibition of CYP2C9 in human liver microsomes using MFC as substrate by fluorescence assay; format: ADME; procedure, shortened: as §1
[7] = Half life in C57BL/6J mouse at 0.8 mg/kg, iv as bolus dose by LC-MS/MS analysis; format: ADME, organism-based; conditions: in vivo
Procedure, shortened: (§2)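 Mice received intravenous compound in N-methylpyrrolidinone / 40% aqueous hydroxypropyl-γ-cyclodextrin (30/70). Blood was drawn into K₂EDTA at 5 min, 15 min, 30 min, 1, 2, 4 and 8 h, and plasma was separated at 3000 × g for 5 min at 4 °C and stored at -20 °C. Plasma levels were measured by LC–MS/MS, and parameters derived by non-compartmental analysis.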

[8] = Clearance in C57BL/6J mouse at 0.8 mg/kg, iv as bolus dose by LC-MS/MS analysis; format: ADME, organism-based; conditions: in vivo; procedure, shortened: as §2
[9] = Volume of distribution at steady state in C57BL/6J mouse at 0.8 mg/kg, iv as bolus dose by LC-MS/MS analysis; format: ADME, organism-based; conditions: in vivo, read-out: Vdss; procedure, shortened: as §2
[10] = Unbound fraction in human plasma; format: ADME, cell-free
[11] = system: Trypanosoma brucei rhodesiense; experiment: Antitrypanosomal activity against bloodstream form of Trypanosoma brucei rhodesiense STIB 900 infected in NMRI mouse assessed as reduction of parasitemia at 50 mg/kg, po administered for 3 consecutive days starting 1 day post infection measured at 24 hrs post last dose relative to control; format: functional; parameters: scale not given: the % may be the effect or the level left
Procedure, shortened: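 Female mice infected with STIB900 were dosed orally at 50 mg/kg/day on three consecutive days, starting 1 day post-infection. Compound was in 100% DMSO diluted 10-fold in distilled water, given at 0.1 mL/10 g. Tail-blood parasitaemia was measured 24 h after the last dose versus 4 untreated infected controls. Values are means of 2 mice.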

[12] = Selectivity index, ratio of IC50 for rat L6 cells to IC50 for bloodstream form of Trypanosoma brucei rhodesiense STIB 900; format: toxicity; conditions: read-out: Ratio IC50
Procedure, shortened: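 Ratio of L-6 rat skeletal myoblast IC50 to T. b. rhodesiense STIB 900 bloodstream trypomastigote IC50, both from Alamar Blue growth-inhibition assays. Each IC50 is the mean of at least 2 measurements.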

[13] = system: Trypanosoma brucei rhodesiense; experiment: Antitrypanosomal activity against bloodstream form of Trypanosoma brucei rhodesiense STIB 900 assessed as parasite growth inhibition after 2 hrs by Alamar blue assay; format: functional; conditions: STIB 900, 2 h
Procedure, shortened: (§3)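 Bloodstream STIB 900 trypomastigotes, 1x10⁴ per well, exposed to eleven 3-fold serial dilutions at 37 °C/5% CO₂ for the stated pulse time. Parasites were then pelleted and washed four times, and an aliquot was regrown 72 h drug-free in triplicate plates. Resazurin was added for 2–4 h, fluorescence read at ex 536/em 588 nm, and IC50 taken by linear regression of sigmoidal curves. Melarsoprol served as control.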

[14] = system: Trypanosoma brucei rhodesiense; experiment: Antitrypanosomal activity against bloodstream form of Trypanosoma brucei rhodesiense STIB 900 assessed as parasite growth inhibition after 6 hrs by Alamar blue assay; format: functional; conditions: STIB 900, 6 h; procedure, shortened: as §3
[15] = system: Trypanosoma brucei rhodesiense; experiment: Antitrypanosomal activity against bloodstream form of Trypanosoma brucei rhodesiense STIB 900 assessed as parasite growth inhibition after 16 hrs by Alamar blue assay; format: functional; conditions: STIB 900, 16 h; procedure, shortened: as §3
[16] = system: Trypanosoma brucei rhodesiense; experiment: Antitrypanosomal activity against bloodstream form of Trypanosoma brucei rhodesiense STIB 900 assessed as parasite growth inhibition after 24 hrs by Alamar blue assay; format: functional; conditions: STIB 900, 24 h; procedure, shortened: as §3
[17] = system: Trypanosoma brucei rhodesiense; experiment: Antitrypanosomal activity against bloodstream form of Trypanosoma brucei rhodesiense STIB 900 assessed as parasite growth inhibition after 48 hrs by Alamar blue assay; format: functional; conditions: STIB 900, 48 h; procedure, shortened: as §3
MDR1 (P-gp) = experiment: Efflux ratio of permeability across pig LLC-PK1 cells expressing human MDR1 at 1 uM after 3.5 hrs by LC-MS/MS analysis; format: ADME, cell-based, Sus scrofa
Procedure, shortened: (§4)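 LLC-PK1 monolayers stably transfected with human MDR1 or mouse Mdr1a, grown in Medium 199/10% FCS with colchicine on permeable inserts and used day 4 after seeding. 1 μM compound added apical or basolateral; transport run in both directions in triplicate, 37 °C, 5% CO₂. Donor and receiver sampled at 3.5 h, quantified by LC–MS/MS. Lucifer yellow checked monolayer tightness.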

Mdr1a (P-gp) = experiment: Efflux ratio of permeability across pig LLC-PK1 cells expressing mouse Mdr1a at 1 uM after 3.5 hrs by LC-MS/MS analysis; format: ADME, cell-based, Sus scrofa; procedure, shortened: as §4
[18] = Octanol-water intrinsic distribution co-efficient, log D of the compound at 100 uM at pH 7.4 after 16 to 22 hrs by CAMDIS assay; format: physicochemical
Procedure, shortened: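 Octanol/aqueous buffer (pH 7.4) intrinsic distribution coefficient measured in the CAMDIS carrier-mediated distribution system.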

[19] = Half life in C57BL/6J mouse at 1.3 mg/kg, iv as bolus dose by LC-MS/MS analysis; format: ADME, organism-based; conditions: in vivo; procedure, shortened: as §2
[20] = Clearance in C57BL/6J mouse at 1.3 mg/kg, iv as bolus dose by LC-MS/MS analysis; format: ADME, organism-based; conditions: in vivo; procedure, shortened: as §2
[21] = Volume of distribution at steady state in C57BL/6J mouse at 1.3 mg/kg, iv as bolus dose by LC-MS/MS analysis; format: ADME, organism-based; conditions: in vivo, read-out: Vdss; procedure, shortened: as §2

Sequence of Cytochrome P450 2C9 (P11712 whole entry): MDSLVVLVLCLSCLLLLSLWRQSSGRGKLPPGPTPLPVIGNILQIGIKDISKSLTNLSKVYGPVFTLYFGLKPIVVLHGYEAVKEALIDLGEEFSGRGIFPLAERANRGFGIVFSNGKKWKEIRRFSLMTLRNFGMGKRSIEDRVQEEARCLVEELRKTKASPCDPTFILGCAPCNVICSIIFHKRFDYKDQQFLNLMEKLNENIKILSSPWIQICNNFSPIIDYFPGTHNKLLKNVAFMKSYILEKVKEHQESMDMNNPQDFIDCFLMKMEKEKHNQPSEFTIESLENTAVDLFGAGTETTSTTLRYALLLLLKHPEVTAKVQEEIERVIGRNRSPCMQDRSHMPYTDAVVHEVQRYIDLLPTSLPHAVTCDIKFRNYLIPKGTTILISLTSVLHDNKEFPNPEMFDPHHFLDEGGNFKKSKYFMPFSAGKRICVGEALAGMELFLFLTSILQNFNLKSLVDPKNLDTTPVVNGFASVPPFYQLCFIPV
Sequence of Rhodesain (Q95PM0 whole entry): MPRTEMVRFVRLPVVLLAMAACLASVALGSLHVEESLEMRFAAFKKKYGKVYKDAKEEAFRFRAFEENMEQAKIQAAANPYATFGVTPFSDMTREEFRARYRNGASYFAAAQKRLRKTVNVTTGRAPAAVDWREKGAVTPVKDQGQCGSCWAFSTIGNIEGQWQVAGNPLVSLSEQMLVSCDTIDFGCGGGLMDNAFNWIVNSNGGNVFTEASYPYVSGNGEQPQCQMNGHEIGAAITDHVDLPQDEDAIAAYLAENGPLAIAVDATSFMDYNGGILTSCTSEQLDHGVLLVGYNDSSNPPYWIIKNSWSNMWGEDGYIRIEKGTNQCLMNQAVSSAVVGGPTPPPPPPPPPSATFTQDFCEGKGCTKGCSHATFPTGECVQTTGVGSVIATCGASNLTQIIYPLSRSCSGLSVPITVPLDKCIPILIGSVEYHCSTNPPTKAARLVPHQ
Sequence of Procathepsin L (P07711 whole entry): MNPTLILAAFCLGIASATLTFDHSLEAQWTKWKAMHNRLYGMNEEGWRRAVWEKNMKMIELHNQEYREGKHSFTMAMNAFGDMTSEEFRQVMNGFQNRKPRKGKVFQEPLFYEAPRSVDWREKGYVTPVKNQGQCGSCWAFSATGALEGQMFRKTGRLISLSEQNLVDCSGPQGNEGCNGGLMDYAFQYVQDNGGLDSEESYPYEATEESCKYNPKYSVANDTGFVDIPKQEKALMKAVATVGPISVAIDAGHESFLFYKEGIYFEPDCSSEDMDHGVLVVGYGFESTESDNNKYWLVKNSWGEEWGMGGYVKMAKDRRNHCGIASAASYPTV
Sequence of Cytochrome P450 2D6 (P10635 whole entry): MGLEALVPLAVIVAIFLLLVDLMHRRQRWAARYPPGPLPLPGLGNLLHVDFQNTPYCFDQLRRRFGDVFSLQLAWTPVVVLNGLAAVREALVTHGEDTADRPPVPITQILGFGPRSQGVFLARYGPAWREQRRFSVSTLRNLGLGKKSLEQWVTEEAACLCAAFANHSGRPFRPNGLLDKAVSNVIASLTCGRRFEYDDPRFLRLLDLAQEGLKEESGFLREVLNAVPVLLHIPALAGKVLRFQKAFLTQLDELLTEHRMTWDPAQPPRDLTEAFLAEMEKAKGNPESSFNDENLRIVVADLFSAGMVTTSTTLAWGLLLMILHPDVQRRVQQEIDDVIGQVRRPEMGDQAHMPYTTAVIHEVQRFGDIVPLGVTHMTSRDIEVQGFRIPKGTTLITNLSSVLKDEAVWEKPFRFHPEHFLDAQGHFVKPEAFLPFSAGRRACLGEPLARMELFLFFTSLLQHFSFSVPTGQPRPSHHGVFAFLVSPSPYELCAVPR
Sequence of Cytochrome P450 3A4 (P08684 whole entry): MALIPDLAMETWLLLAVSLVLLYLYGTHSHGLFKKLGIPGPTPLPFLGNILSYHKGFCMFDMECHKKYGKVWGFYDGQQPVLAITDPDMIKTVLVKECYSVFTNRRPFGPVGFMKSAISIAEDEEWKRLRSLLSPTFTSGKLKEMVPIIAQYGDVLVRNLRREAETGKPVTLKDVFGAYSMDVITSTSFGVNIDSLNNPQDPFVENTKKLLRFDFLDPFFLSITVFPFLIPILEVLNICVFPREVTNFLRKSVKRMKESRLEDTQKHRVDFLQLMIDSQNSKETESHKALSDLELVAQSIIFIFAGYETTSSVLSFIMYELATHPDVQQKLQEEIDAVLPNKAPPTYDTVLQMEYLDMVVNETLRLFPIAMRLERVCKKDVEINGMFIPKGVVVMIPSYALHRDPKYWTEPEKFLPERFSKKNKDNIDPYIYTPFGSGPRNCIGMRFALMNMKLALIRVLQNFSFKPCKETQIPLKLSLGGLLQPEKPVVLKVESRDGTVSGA

Row | SMILES | solubility [1] | Ki (Rhodesain) | Ki (Procathepsin L) | Ratio Ki [2] | IC50 [3] | IC50 (L6) | microsomal CLint at 2 µM [4] | microsomal CLint at 2 µM [5] | Papp at 15 h [6] | IC50 (Cytochrome P450 3A4) | IC50 (Cytochrome P450 2D6) | IC50 (Cytochrome P450 2C9) | Activity [11] | selectivity ratio [12] | half-life [19] | clearance [20] | Vd [21] | also measured
1 | N#CC1(NC(=O)[C@H](Cc2ccc(OC(F)(F)F)c(Cl)c2)NC(=O)c2cnn(-c3ccc(F)nc3)n2)CC1 | 0.5 µg/mL (≈ 0.93 µM) | 14 nM | 143 nM | 10 | 6 nM | 6990 nM | < 10 µL/min/mg | < 10 µL/min/mg | 0.291 ×10⁻⁶ cm/s | 47000 nM | 1000 nM | 11000 nM | 40.8% | 1170 | – | – | – | half-life [7]: 1.42 h; clearance [8]: 10.2 mL/min/kg; Vd [9]: 1.2 L/kg; fraction unbound [10]: 0.0148
2 | N#CC1(NC(=O)[C@H](Cc2ccc(OC(F)(F)F)c(Cl)c2)NC(=O)c2cnn(-c3ccc(F)cc3)n2)CC1 | < 0.3 µg/mL | 7.4 nM | 266 nM | 36 | 9 nM | 18800 nM | < 10 µL/min/mg | < 10 µL/min/mg | – | > 50000 nM | 3000 nM | 9000 nM | – | 2090 | – | – | – | IC50 [13]: > 1000 nM; IC50 [14]: > 1000 nM; IC50 [15]: > 1000 nM; IC50 [16]: 450 nM; IC50 [17]: 64 nM; efflux ratio at 3.5 h, 1 µM (MDR1 (P-gp)): 6; efflux ratio at 3.5 h, 1 µM (Mdr1a (P-gp)): 20
3 | CC(C)(C)n1ncc(C(=O)N[C@@H](Cc2ccc(OC(F)(F)F)c(Cl)c2)C(=O)NC2(C#N)CC2)n1 | 0.9 µg/mL (≈ 1.8 µM) | 31 nM | 8 nM | 0.3 | 4 nM | 7630 nM | < 10 µL/min/mg | 17 µL/min/mg | 2.86 ×10⁻⁶ cm/s | > 50000 nM | 500 nM | 5000 nM | – | 1900 | 1.3 h | 17 mL/min/kg | 1.7 L/kg | logD at 100 µM [18]: 4.87
4 | N#CC1(NC(=O)[C@H](Cc2ccc(Cl)c(Cl)c2)NC(=O)c2cnn(-c3ccc(F)cc3)n2)CC1 | < 0.3 µg/mL | 2 nM | 131 nM | 66 | 7 nM | 9670 nM | < 10 µL/min/mg | < 10 µL/min/mg | 1.07 ×10⁻⁶ cm/s | > 50000 nM | 5000 nM | 4000 nM | 47.2% | 1390 | > 6.4 h | < 4.6 mL/min/kg | < 2.5 L/kg | –
